Laboratory results reported in ChEMBL document CHEMBL1157558, “Design, asymmetric synthesis, and evaluation of pseudosymmetric sulfoximine inhibitors against HIV-1 protease” (Bioorg Med Chem, 2010).

How the values were obtained:
[1] = biological target: Protease (Human immunodeficiency virus 1) (UniProt Q9YQ12); experiment: Inhibition of recombinant HIV1 protease at 10 uM by HPLC method
Procedure, shortened: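 Recombinant HIV-1 protease with HIV-1 Protease Substrate III in 50 mM sodium acetate pH 4.9, 200 mM NaCl, 5 mM DTT, 10% glycerol; inhibitors added from DMSO (5% v/v final). Enzyme addition starts the reaction, run 3.5 min at 37 °C, then quenched with 10% TFA. Substrate conversion is read by reverse-phase C18 HPLC (5–50% acetonitrile, 0.1% TFA), against inhibitor-free 5% DMSO baseline.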

[2] = system: Human immunodeficiency virus 1; experiment: Antiviral activity against HIV1 assessed as inhibition of viral infection at 10 uM by cell-based assay; type: functional
[3] = system: Human immunodeficiency virus 1; experiment: Antiviral activity against HIV1 assessed as inhibition of viral infection by cell-based assay; type: functional, organism-based

Chain of Protease (Human immunodeficiency virus 1) (Q9YQ12 as listed by the source): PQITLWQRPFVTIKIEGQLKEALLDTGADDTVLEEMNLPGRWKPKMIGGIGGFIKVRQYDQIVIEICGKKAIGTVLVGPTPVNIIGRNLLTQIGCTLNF

inhibition [1] [%] | IC50 [3] [µM] | Compound | inhibition at 10 µM [2] [%]
54 | – | N=[S+]([O-])(C[C@H](Cc1ccccc1)C(=O)N[C@H](CO)c1ccccc1)C[C@H](Cc1ccccc1)C(=O)N[C@H](CO)c1ccccc1 | 0
99 | – | CNC(=O)[C@H](NC(=O)[C@@H](Cc1ccccc1)C[S+](=N)([O-])C[C@H](Cc1ccccc1)C(=O)N[C@@H](C(=O)NC)C(C)C)C(C)C | 5.5
51 | – | O=C(N[C@@H](CO)c1ccccc1)[C@@H](CSC[C@@H](Cc1ccccc1)C(=O)N[C@@H](CO)c1ccccc1)Cc1ccccc1 | 15.4
– | > 10 | CN=[S+]([O-])(C[C@H](Cc1ccccc1)C(=O)N[C@@H]1c2ccccc2C[C@@H]1O)C[C@H](Cc1ccccc1)C(=O)N[C@@H]1c2ccccc2C[C@@H]1O | –
50 | – | O=C(N[C@H](CO)c1ccccc1)[C@@H](Cc1ccccc1)C[S+]([O-])C[C@H](Cc1ccccc1)C(=O)N[C@H](CO)c1ccccc1 | 2.5
90 | – | CNC(=O)[C@H](NC(=O)[C@@H](Cc1ccccc1)C[S+]([O-])C[C@H](Cc1ccccc1)C(=O)N[C@@H](C(=O)NC)C(C)C)C(C)C | 2.1
47 | – | O=C(N[C@@H](CO)c1ccccc1)[C@@H](Cc1ccccc1)C[S+]([O-])C[C@H](Cc1ccccc1)C(=O)N[C@@H](CO)c1ccccc1 | 0
87 | – | CNC(=O)[C@@H](NC(=O)[C@@H](CSC[C@@H](Cc1ccccc1)C(=O)N[C@H](C(=O)NC)C(C)C)Cc1ccccc1)C(C)C | 12.6
41 | – | O=C(N[C@H](CO)c1ccccc1)[C@@H](CSC[C@@H](Cc1ccccc1)C(=O)N[C@H](CO)c1ccccc1)Cc1ccccc1 | 1.4
87 | – | N=[S+]([O-])(C[C@H](Cc1ccccc1)C(=O)N[C@@H](CO)c1ccccc1)C[C@H](Cc1ccccc1)C(=O)N[C@@H](CO)c1ccccc1 | 0
